From ChEMBL document CHEMBL4396969, “Discovery of IACS-8803 and IACS-8779, potent agonists of stimulator of interferon genes (STING) with robust systemic antitumor efficacy” (Bioorg Med Chem Lett, 2019)
Calls of active or inactive are those of the source. The rule behind the calls is not given here.

Key:
[1] = biological target: T1, Stimulator of interferon genes protein (Mus musculus) (UniProt Q3TBT3); assay: Agonist activity at STING in mouse J774 cells assessed as stimulation of IRF3 pathway measured after 20 hrs by luciferase reporter gene assay; type: cell-based
T1 sequence (whole entry): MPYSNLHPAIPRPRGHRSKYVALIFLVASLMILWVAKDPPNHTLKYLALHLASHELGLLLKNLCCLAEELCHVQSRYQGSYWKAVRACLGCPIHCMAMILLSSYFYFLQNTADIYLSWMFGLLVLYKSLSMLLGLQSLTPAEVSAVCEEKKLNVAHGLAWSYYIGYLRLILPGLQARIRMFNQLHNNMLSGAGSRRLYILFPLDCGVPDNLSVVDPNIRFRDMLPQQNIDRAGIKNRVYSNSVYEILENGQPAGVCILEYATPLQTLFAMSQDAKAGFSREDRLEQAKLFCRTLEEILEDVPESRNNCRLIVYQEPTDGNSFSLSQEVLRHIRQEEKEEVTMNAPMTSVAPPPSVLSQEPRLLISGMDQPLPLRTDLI
Procedure, shortened: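 J774-Dual reporter cells (stably carrying inducible NF-kB and IRF3 reporter constructs), 5×10^4 per well, given CDN at 1 µg/mL for 20 hours; IRF3 pathway activity read by luciferase assay.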

Mus musculus [2] = assay: Antitumor activity against mouse B16-OVA cells implanted in mouse assessed as tumour regression in injected flank at 10 ug administered intratumorally on day 6, 9 and 12 post implantation; type: functional, cell-based
Procedure, shortened: (§1)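 Mice (n=5 per group) implanted bilaterally with 1×10^5 B16-Ova cells; 10 µg CDN injected intratumorally into one flank only on days 6, 9 and 12 post implantation. Tumor regression followed in injected and contralateral untreated flanks; cure of both tumors recorded.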

Mus musculus [3] = assay: Antitumor activity against mouse B16-OVA cells implanted in mouse assessed as tumour regression in contralateral flank at 10 ug administered intratumorally on day 6, 9 and 12 post implantation; type: functional, cell-based; procedure, shortened: as §1
Mus musculus [4] = assay: Antitumor activity against mouse B16-OVA cells implanted in mouse assessed as higher number of mouse cured of tumors at 10 ug administered intratumorally on day 6, 9 and 12 post implantation; type: functional, cell-based; procedure, shortened: as §1

Activity [1] | Structure (SMILES) | Activity (Mus musculus [2]) | Activity (Mus musculus [3]) | Activity (Mus musculus [4])
Active | Nc1ncnc2c1ccn2[C@@H]1O[C@@H]2CO[P@@](=O)(S)O[C@H]3[C@@H](O)[C@H](n4cnc5c(N)ncnc54)O[C@@H]3CO[P@@](=O)(S)O[C@@H]1[C@@H]2O | – | – | –
Active | Nc1ncnc2c1ccn2[C@@H]1O[C@@H]2CO[P@@](=O)(S)O[C@@H]3[C@H](O)[C@@H](CO[P@@](=O)(S)O[C@H]2[C@H]1O)O[C@H]3n1cnc2c(N)ncnc21 | Active | Active | Active
Active | Nc1ncnc2c1ncn2[C@@H]1O[C@@H]2CO[P@@](=O)(S)O[C@@H]3[C@H](O)[C@@H](CO[P@@](=O)(S)O[C@H]2[C@H]1F)O[C@H]3n1cnc2c(N)ncnc21 | Active | Active | Active
Active | Nc1ncnc2c1ccn2[C@@H]1O[C@@H]2CO[P@](=O)(S)O[C@@H]3[C@H](O)[C@@H](CO[P@@](=O)(S)O[C@H]2[C@H]1O)O[C@H]3n1cnc2c(N)ncnc21 | – | – | –
Active | Nc1ncnc2c1ncn2[C@@H]1O[C@@H]2CO[P@](=O)(S)O[C@@H]3[C@H](O)[C@@H](CO[P@@](=O)(S)O[C@H]2[C@H]1F)O[C@H]3n1cnc2c(N)ncnc21 | – | – | –
– | Nc1nc2c(ncn2[C@@H]2O[C@@H]3COP(=O)(O)O[C@H]4[C@@H](O)[C@H](n5cnc6c(N)ncnc65)O[C@@H]4COP(=O)(O)O[C@@H]2[C@@H]3O)c(=O)[nH]1 | Active | Active | Active
Active | Nc1ncnc2c1ccn2[C@@H]1O[C@@H]2CO[P@@](=O)(S)O[C@H]3[C@@H](O)[C@H](n4cnc5c(N)ncnc54)O[C@@H]3CO[P@](=O)(S)O[C@@H]1[C@@H]2O | – | – | –
